The record followed here is ChEMBL document CHEMBL1156175, “Synthesis, molecular modeling and biological evaluation of PSB as targeted antibiotics” (Bioorg Med Chem, 2010).

Usually IC50 stands for the concentration needed to halve the response being measured. As a reminder, the MIC is the smallest concentration in the dilution series that meets the test's criterion for growth inhibition. Read a high MIC as weaker potency.

Test [1] has as its target T1, 3-oxoacyl-[acyl-carrier-protein] synthase 3 (Escherichia coli, UniProt C3TDZ2).
T1 sequence (C3TDZ2 whole entry): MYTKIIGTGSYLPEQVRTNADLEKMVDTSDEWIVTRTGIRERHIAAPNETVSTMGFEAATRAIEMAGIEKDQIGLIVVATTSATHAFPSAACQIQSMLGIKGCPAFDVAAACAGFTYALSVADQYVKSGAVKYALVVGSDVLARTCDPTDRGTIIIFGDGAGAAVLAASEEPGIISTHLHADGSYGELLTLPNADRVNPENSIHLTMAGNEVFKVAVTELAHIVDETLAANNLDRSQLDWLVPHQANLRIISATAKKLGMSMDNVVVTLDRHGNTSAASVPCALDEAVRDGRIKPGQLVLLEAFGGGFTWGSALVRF
As to the kind of experiment: Inhibition of Escherichia coli KAS3 after 1 min assessed as incorporation of 3H signal in the final product by liquid scintillation counter. Conditions: in the assay text read “after 25 mins” for “after 1 min”. The method, boiled down:
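His-tagged ecKAS III expressed in E. coli BL21(DE3) (pET30) and purified on Ni–NTA. Reaction in 20 mM sodium phosphate pH 7.0, 0.5 mM DTT, 0.25 mM MgCl₂ with holo-ACP and 1 nM enzyme, preincubated 1 min. Started with acetyl-CoA, NADH and NADPH (0.5 mM each for the last two); run 25 min. Stopped with ice-cold TCA; protein pellet washed and dissolved in NaOH; ³H incorporation read by liquid scintillation. Inhibitors added from DMSO stock, final DMSO ≤2%.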

Test [2] deals with T1, 3-oxoacyl-[acyl-carrier-protein] synthase 3. The test can be described thus: Inhibition of Escherichia coli KAS3 after 25 mins assessed as incorporation of 3H signal in the final product by liquid scintillation counter.
For another test, the system named is Bacillus subtilis. The test can be described thus: Antibacterial activity against Bacillus subtilis ATCC 6633 after 24 hrs by colorimetric method using dye MTT. Type of test: functional. Conditions: ATCC 6633, 24 h. The method in brief:
(§1)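 Mueller–Hinton broth microdilution; compounds from DMSO stock (50 μg/mL) serially diluted in medium; inoculum approx. 10⁵ cfu/mL; 37 °C for 24 h. After visual MIC reading, PBS (0.01 mol/L, pH 7.4) containing 2 mg/mL MTT added, incubated 4–5 h at room temperature, then 12 h at room temperature; OD read at 550 nm. MIC is the average of triplicates.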

The test system of the next test is Escherichia coli. The test can be described thus: Antibacterial activity against Escherichia coli ATCC 35218 after 24 hrs by colorimetric method using dye MTT. Type of test: functional. Conditions: ATCC 35218, 24 h. The method in brief: as §1
Another test relates to Pseudomonas aeruginosa. As to the kind of experiment: Antibacterial activity against Pseudomonas aeruginosa ATCC 13525 after 24 hrs by colorimetric method using dye MTT. Type of test: functional. To be noted: ATCC 13525, 24 h. The method, boiled down:
as §1

The subject of the next test is Staphylococcus aureus. The test can be described thus: Antibacterial activity against Staphylococcus aureus ATCC 6538 after 24 hrs by colorimetric method using dye MTT. Type of test: functional. To be noted: ATCC 6538, 24 h. The method, boiled down:
as §1

SMILES strings stand for the structures. Converted amounts (≈) assume the structure as drawn. Some results are limits rather than exact numbers.

Take `CC(CNC(=O)c1ccccc1O)/N=C/c1c(O)ccc2ccccc12` (stereo unspecified): the IC50 in test [1] is 56.7 µM.
Consider `CC(CNC(=O)c1cc(Br)ccc1O)/N=C/c1ccccc1O` (stereo unspecified), for which the IC50 in test [2] was more than 133 µM.
As to `CC(CNC(=O)c1cc(Br)ccc1O)/N=C/c1cc(F)ccc1O` (stereo unspecified), the IC50 in test [1] is 56 µM.
`CC(CNC(=O)c1ccccc1O)/N=C/c1cc(Br)ccc1O` (stereo unspecified): the IC50 in test [2] is 16 µM.
`CC(CNC(=O)c1ccccc1O)/N=C/c1cc(I)ccc1O` (stereo unspecified): the MIC against Bacillus subtilis is 0.78 µg/mL (≈ 1.84 µM); in the test with Escherichia coli, 6.25 µg/mL (≈ 14.7 µM); in the test on Pseudomonas aeruginosa it was 3.13 µg/mL (≈ 7.38 µM); against Staphylococcus aureus it was 12.5 µg/mL (≈ 29.5 µM). In addition, the IC50 in test [2] is 1.84 µM.
On to `CC(CNC(=O)c1ccccc1O)/N=C/c1cc(Cl)cc(Cl)c1O` (stereo unspecified), for which the MIC against Bacillus subtilis came out at 1.56 µg/mL (≈ 4.25 µM); in the test with Escherichia coli, 0.39 µg/mL (≈ 1.06 µM); against Pseudomonas aeruginosa, 0.2 µg/mL (≈ 0.545 µM); in the test with Staphylococcus aureus, 3.13 µg/mL (≈ 8.52 µM). Also, the IC50 in test [1] was 0.844 µM.
Consider `CC(CNC(=O)c1cc(Br)ccc1O)/N=C/c1cc(Cl)ccc1O` (stereo unspecified), for which the IC50 in test [2] is more than 121 µM.
In the case of `CC(CNC(=O)c1cc(Br)ccc1O)/N=C/c1cc(I)ccc1O` (stereo unspecified), the IC50 in test [2] is 18.5 µM.
On to `CC(CNC(=O)c1cc(Br)ccc1O)/N=C/c1cc(Cl)cc(Cl)c1O` (stereo unspecified), for which the IC50 in test [2] is 19.6 µM.
`CC(CNC(=O)c1cc(Br)ccc1O)/N=C/c1cc(I)cc(I)c1O` (stereo unspecified): the IC50 in test [1] is more than 79.5 µM.
`Cc1ccc(C(=O)NCC(C)/N=C/c2cc(F)ccc2O)c(O)c1` (stereo unspecified): the MIC with Bacillus subtilis was 3.13 µg/mL (≈ 9.47 µM); with Escherichia coli it was 6.25 µg/mL (≈ 18.9 µM); with Pseudomonas aeruginosa, more than 50 µg/mL; in the test on Staphylococcus aureus, 12.5 µg/mL (≈ 37.8 µM). The IC50 in test [2] is 17.1 µM.
For `Cc1ccc(C(=O)NCC(C)/N=C/c2cc(Cl)ccc2O)c(O)c1` (stereo unspecified), in test [1], the IC50 is 24.9 µM.
Regarding `Cc1ccc(C(=O)NCC(C)/N=C/c2cc(Br)ccc2O)c(O)c1` (stereo unspecified), the IC50 in test [2] was 16.2 µM.
In the case of `Cc1ccc(C(=O)NCC(C)/N=C/c2cc(I)ccc2O)c(O)c1` (stereo unspecified), the MIC against Bacillus subtilis was found to be 1.56 µg/mL (≈ 3.56 µM); against Escherichia coli, 0.39 µg/mL (≈ 0.89 µM); with Pseudomonas aeruginosa, 3.13 µg/mL (≈ 7.14 µM); in the test on Staphylococcus aureus, 1.56 µg/mL (≈ 3.56 µM). For the same compound, the IC50 in test [2] was 1.03 µM.
For the compound `CC(CNC(=O)c1ccccc1O)/N=C/c1cc(Br)cc(Br)c1O` (stereo unspecified), the MIC against Bacillus subtilis is 12.5 µg/mL (≈ 27.4 µM); against Escherichia coli it was 25 µg/mL (≈ 54.8 µM); against Pseudomonas aeruginosa it was 0.78 µg/mL (≈ 1.71 µM); in the test with Staphylococcus aureus, 6.25 µg/mL (≈ 13.7 µM). Also, the IC50 in test [1] is 6.86 µM.
Turning to `CC(CNC(=O)c1ccccc1O)/N=C/c1cc(I)cc(I)c1O` (stereo unspecified), the MIC in the test on Bacillus subtilis was 12.5 µg/mL (≈ 22.7 µM); in the test with Escherichia coli, more than 50 µg/mL; with Pseudomonas aeruginosa, 6.25 µg/mL (≈ 11.4 µM); against Staphylococcus aureus it was 12.5 µg/mL (≈ 22.7 µM). For the same compound, the IC50 in test [1] is 4.65 µM.
Consider `Cc1ccc(C(=O)NCC(C)/N=C/c2cc(Cl)cc(Cl)c2O)c(O)c1` (stereo unspecified), for which the MIC in the test with Bacillus subtilis was 1.56 µg/mL (≈ 4.09 µM); against Escherichia coli, 3.13 µg/mL (≈ 8.21 µM); against Pseudomonas aeruginosa, 25 µg/mL (≈ 65.6 µM); in the test on Staphylococcus aureus it was 6.25 µg/mL (≈ 16.4 µM). In addition, in test [1], the IC50 was 4.59 µM.
Take `CC(CNC(=O)c1cc(Br)ccc1O)/N=C/c1cc(Br)cc(Br)c1O` (stereo unspecified): in test [1], the IC50 is more than 93.5 µM.
As to `Cc1ccc(C(=O)NCC(C)/N=C/c2cc(Br)cc(Br)c2O)c(O)c1` (stereo unspecified), the MIC in the test on Bacillus subtilis is 3.13 µg/mL (≈ 6.66 µM); in the test on Escherichia coli, 0.78 µg/mL (≈ 1.66 µM); with Pseudomonas aeruginosa, 12.5 µg/mL (≈ 26.6 µM); in the test with Staphylococcus aureus, more than 50 µg/mL. The IC50 in test [2] is 11.4 µM.
Regarding `Cc1ccc(C(=O)NCC(C)/N=C/c2cc(I)cc(I)c2O)c(O)c1` (stereo unspecified), in test [1], the IC50 is 26.5 µM.
Take `Cc1ccc(C(=O)NCC(C)/N=C/c2c(O)ccc3ccccc23)c(O)c1` (stereo unspecified): the MIC was 6.25 µg/mL (≈ 17.2 µM) against Bacillus subtilis, 12.5 µg/mL (≈ 34.5 µM) against Escherichia coli, more than 50 µg/mL against Pseudomonas aeruginosa and more than 50 µg/mL with Staphylococcus aureus. Also, the IC50 in test [2] was 12.9 µM.
As for `CC(CNC(=O)c1ccccc1O)/N=C/c1ccccc1O` (stereo unspecified), in test [1], the IC50 was 27.3 µM.
On the same count and under the same terms, as for `CC(CNC(=O)c1ccccc1O)/N=C/c1cc(F)ccc1O` (stereo unspecified), the figure is 38.3 µM.
Regarding `CC(CNC(=O)c1ccccc1O)/N=C/c1cc(Cl)ccc1O` (stereo unspecified), the MIC in the test with Bacillus subtilis is more than 50 µg/mL; against Escherichia coli, 12.5 µg/mL (≈ 37.6 µM); with Pseudomonas aeruginosa it was 3.13 µg/mL (≈ 9.41 µM); with Staphylococcus aureus, more than 50 µg/mL. Further, the IC50 in test [2] was 16.4 µM.
For `CC(CNC(=O)c1cc(Br)ccc1O)/N=C/c1cc(Br)ccc1O` (stereo unspecified), the IC50 in test [1] is 36.6 µM.
Turning to `CC(CNC(=O)c1cc(Br)ccc1O)/N=C/c1c(O)ccc2ccccc12` (stereo unspecified), the IC50 in test [1] is 25.6 µM.
Same read-out and setting: as for `Cc1ccc(C(=O)NCC(C)/N=C/c2ccccc2O)c(O)c1` (stereo unspecified), the figure is 25.2 µM.
Turning to `NC[C@H]1O[C@H](O[C@H]2[C@H](O)[C@@H](O[C@H]3O[C@H](CO)[C@@H](O)[C@H](N)[C@H]3O)[C@H](N)C[C@@H]2N)[C@H](O)[C@@H](O)[C@@H]1O` [KANAMYCIN], the MIC in the test with Bacillus subtilis is 1.56 µg/mL (≈ 3.22 µM); against Escherichia coli, 3.13 µg/mL (≈ 6.46 µM); against Pseudomonas aeruginosa, 3.13 µg/mL (≈ 6.46 µM); against Staphylococcus aureus it was 1.56 µg/mL (≈ 3.22 µM).
